Test results: ChEMBL document CHEMBL1123812, “Pyrroloisoquinoline antidepressants. 2. In-depth exploration of structure-activity relationships” (J Med Chem, 1987)
Calls of active or inactive are those of the source.

How the values were obtained:
Mus musculus [1] = assay: Ability to antagonise intraperitoneal dose; inactive (<10% antagonism) at 30 mg/kg is represented as I-30.; assay type: functional, organism-based; design: dose 30 mg/kg
In short: (§1)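 Nonfasted male Swiss Webster mice, 18–24 g, ten per dose level and in saline controls. Test compound given ip 30 min before tetrabenazine 32 mg/kg ip; dose expressed as free base. Motor activity and ptosis scored. Control response ≤90% corrected by Abbott's formula.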

Mus musculus [2] = organism: Mus musculus; assay: Gross behavioral effects ascertained in mice; C indicates overt convulsant; assay type: functional, organism-based
In short: (§2)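 Male Swiss Webster mice, 18–24 g, three per dose, given ip doses of 1, 3, 10, 30, 100 and 300 mg/kg. Observed for gross behavior and held for 4 days. Scored as weak (W), stimulant (S), depressant (D) or convulsant (C).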

[3] = target: Sodium-dependent serotonin transporter (Rattus norvegicus) (UniProt P31652); assay: Inhibition of tritiated serotonin(5-HT) uptake at 0.1 uM concentration; assay type: functional
In short: (§3)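 Male Wistar rat brain synaptosomes (P2 fraction): hypothalamus for NE, striatum for DA, cerebral cortex for 5-HT. Buffer is Tris- or HEPES-buffered salt medium with glucose, ascorbate and nialamide, pH 7.4 at 37 °C. Preincubated 10 min at 37 °C with compound. Uptake started with [3H]NE 100–300 nM, [3H]DA 50–300 nM or [3H]5-HT 100–200 nM, incubated 3 min (DA) or 6–10 min (NE, 5-HT). Blanks held on ice. Filtered, counted by scintillation.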

Mus musculus [4] = assay: Ability to antagonise intraperitoneal 30 mg/kg dose; inactive (<10% antagonism) at 30 mgjkg is represented as I-30.; assay type: functional, organism-based; design: dose 30 mg/kg; in short: as §1
Rattus norvegicus [5] = organism: Rattus norvegicus; assay: Ability to inhibit the uptake of tritiated norepinephrine (NE) at 0.1 uM concentration; assay type: functional; in short: as §3
[6] = target: Sodium-dependent dopamine transporter (Rattus norvegicus, UniProt P23977); assay: Inhibition of the uptake of tritiated dopamine (DA) in rat synaptosomes; assay type: subcellular, Brain
Mus musculus [7] = organism: Mus musculus; assay: Gross behavioral effects ascertained in mice; W indicates weak stimulant or depressant activity of little significance.; assay type: functional, organism-based; in short: as §2
Mus musculus [8] = organism: Mus musculus; assay: Antagonism of tetrabenazine (TBZ)-induced depression measured in mice by motor activity; assay type: functional; settings: Mus musculus; read-out: ED50; in short: as §1
Rattus norvegicus [9] = assay: Ability to inhibit the uptake of tritiated norepinephrine (NE) 0.1 mg/kg concentration; assay type: functional
Mus musculus [10] = organism: Mus musculus; assay: Antagonism of tetrabenazine (TBZ)-induced depression in mice measured for ptosis; assay type: functional; settings: Mus musculus; read-out: ED50; in short: as §1
Rattus norvegicus [11] = assay: Ability to inhibit the uptake of tritiated serotonin(5-HT) 0.1 mg/kg concentration; assay type: functional
[12] = target: Serotonin 1 (5-HT1) receptor (Rattus norvegicus) (UniProt P28564+P30940+P19327+P28565); assay: Binding affinity towards serotonin S1 receptor at 1.0 uM; assay type: protein assay
In short: (§4)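 Rat brain crude synaptic membranes in 20 mM NaHEPES pH 7.5. Ligands: α1 cortex […] 0.4 nM, nonspecific with (-)-NE 100 μM, 30 min at 25 °C. […] D2 striatum [3H]spiperone 0.05 nM with (+)-butaclamol 1 μM, 45 min at 37 °C. S1 cortex [3H]5-HT 1 nM plus glutathione and MgCl2, with 5-HT 10 μM, 20 min at 37 °C. […] Samples filtered on GF/B and counted.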

[13] = target: T1, Serotonin 2 (5-HT2) receptor (Rattus norvegicus) (UniProt P30994+P08909+P14842); assay: Binding affinity towards 5-hydroxytryptamine 2 receptor; assay type: protein assay; settings: concentration not given here; in short: as §4
[14] = target: D(2) dopamine receptor (Rattus norvegicus) (UniProt P61169); assay: Binding affinity towards dopamine receptor D2 at 1.0 uM concentration; in short: as §4
Mus musculus [15] = assay: (§5) Ability to antagonise intraperitoneal dose; inactive (<10% antagonism) at 30 mgjkg is represented as I-30.; assay type: functional, organism-based; in short: as §1
Rattus norvegicus [16] = organism: Rattus norvegicus; assay: Ability to inhibit the uptake of tritiated dopamine (DA) 1 uM concentration; assay type: functional
In short: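 Rat brain synaptosomal [3H]dopamine uptake: striatal P2 fraction, test compound at 1.00 μM. Preincubated at 37 °C, then 50–300 nM [3H]DA for 3 min. Blanks on ice. Filtration and scintillation counting; percent inhibition of control uptake.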

[17] = target: Norepinephrine transporter (Rattus norvegicus) (UniProt Q9WTR4); assay: Ability to inhibit the uptake of [3H]norepinephrine (NE) 0.1 uM concentration at rat brain synaptosomes; assay type: functional, subcellular; in short: as §3
[18] = target: Sodium-dependent serotonin transporter (Rattus norvegicus) (UniProt P31652); assay: Ability to inhibit the uptake of [3H]- serotonin(5-HT) 0.1 uM concentration at rat brain synaptosomes; assay type: functional, subcellular; in short: as §3
Mus musculus [19] = assay: Ability to antagonise intraperitoneal administration; inactive (<10% antagonism) at 30 mgjkg is represented as I-30.; assay type: functional, organism-based; in short: as §1
Rattus norvegicus [20] = organism: Rattus norvegicus; assay: Ability to inhibit the uptake of tritiated serotonin (5-HT) at 0.1 uM concentration in rat synaptosomes; assay type: functional; settings: Brain; in short: as §3
Rattus norvegicus [21] = organism: Rattus norvegicus; assay: Ability to inhibit the uptake of tritiated dopamine (DA); assay type: functional; in short: as §3
[22] = target: Norepinephrine transporter (Rattus norvegicus, UniProt Q9WTR4); assay: Inhibition of uptake of tritiated norepinephrine (NE) in rat synaptosomes; assay type: subcellular, Brain
[23] = target: Sodium-dependent dopamine transporter (Rattus norvegicus) (UniProt P23977); assay: Ability to inhibit the uptake of [3H]dopamine (DA) 0.1 uM concentration at rat brain synaptosomes; assay type: functional, subcellular; in short: as §3
Rattus norvegicus [24] = organism: Rattus norvegicus; assay: Ability to inhibit the uptake of tritiated norepinephrine (NE) 0.1 uM concentration; assay type: functional; in short: as §3
Rattus norvegicus [25] = assay: Ability to inhibit the uptake of tritiated serotonin(5-HT) at 0.1 mg/kg concentration; assay type: functional
[26] = target: Adrenergic receptor alpha-1 (Rattus norvegicus) (UniProt P15823+P23944+P43140); assay: Binding affinity towards alpha-1 adrenergic receptor at 1.0 uM concentration; assay type: protein assay; in short: as §4
Mus musculus [27] = organism: Mus musculus; assay: Gross behavioral effects ascertained in mice; S indicates significant stimulant properties.; assay type: functional, organism-based; in short: as §2
[28] = target: D(1A) dopamine receptor (Rattus norvegicus) (UniProt P18901); assay: Binding affinity towards Dopamine receptor D1 at 1.0 uM concentration; in short: as §4
[29] = target: Muscarinic acetylcholine receptor (Rattus norvegicus) (UniProt P08482+P08483+P08485+P08911+P10980); assay: Binding affinity towards Muscarinic acetylcholine receptor at 10 uM concentration; assay type: protein assay
Mus musculus [30] = assay: as §5; assay type: functional, organism-based; remark: listed apart in the source
In short: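 Swiss Webster male albino mice, nonfasted, 18–24 g, 10 per dose and in saline control. Compound given ip 30 min before TBZ 32 mg/kg ip. Motor activity and ptosis scored. Response corrected by Abbott's formula when control response was 90% or less. Doses expressed as free base.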

Mus musculus [31] = organism: Mus musculus; assay: Gross behavioral effects ascertained in mice; D indicates significant depressant properties.; assay type: functional, organism-based
In short: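 Male Swiss Webster albino mice, 18–24 g, three per dose, given ip 1, 3, 10, 30, 100 and 300 mg/kg. Gross behaviour observed and held 4 days. Estimated LD50 range from lethality count on day 4. Scored as weak stimulant/depressant, significant stimulant, significant depressant or overt convulsant.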

Mus musculus [32] = assay: Ability to antagonise intraperitoneal administration; weakly active (>=10% and <=30% antagonism) at 30 mg/kg is represented as >30; assay type: functional; settings: ip; in short: as §1
Mus musculus [33] = organism: Mus musculus; assay: Gross behavioral effects ascertained in mice; assay type: functional, organism-based; in short: as §2
[34] = target: Sodium-dependent dopamine transporter (Rattus norvegicus) (UniProt P23977); assay: Inhibition of tritiated dopamine (DA) uptake at 0.1 uM concentration; assay type: functional; in short: as §3
[35] = target: T1, Serotonin 2 (5-HT2) receptor (Rattus norvegicus); assay: Binding affinity towards 5-hydroxytryptamine 2 receptor at 1.0 uM concentration; assay type: protein assay; in short: as §4
Mus musculus [36] = assay: as §5; assay type: functional, organism-based; in short: as §1; remark: listed apart in the source

Sequence of Sodium-dependent serotonin transporter (Rattus norvegicus) (P31652 whole entry): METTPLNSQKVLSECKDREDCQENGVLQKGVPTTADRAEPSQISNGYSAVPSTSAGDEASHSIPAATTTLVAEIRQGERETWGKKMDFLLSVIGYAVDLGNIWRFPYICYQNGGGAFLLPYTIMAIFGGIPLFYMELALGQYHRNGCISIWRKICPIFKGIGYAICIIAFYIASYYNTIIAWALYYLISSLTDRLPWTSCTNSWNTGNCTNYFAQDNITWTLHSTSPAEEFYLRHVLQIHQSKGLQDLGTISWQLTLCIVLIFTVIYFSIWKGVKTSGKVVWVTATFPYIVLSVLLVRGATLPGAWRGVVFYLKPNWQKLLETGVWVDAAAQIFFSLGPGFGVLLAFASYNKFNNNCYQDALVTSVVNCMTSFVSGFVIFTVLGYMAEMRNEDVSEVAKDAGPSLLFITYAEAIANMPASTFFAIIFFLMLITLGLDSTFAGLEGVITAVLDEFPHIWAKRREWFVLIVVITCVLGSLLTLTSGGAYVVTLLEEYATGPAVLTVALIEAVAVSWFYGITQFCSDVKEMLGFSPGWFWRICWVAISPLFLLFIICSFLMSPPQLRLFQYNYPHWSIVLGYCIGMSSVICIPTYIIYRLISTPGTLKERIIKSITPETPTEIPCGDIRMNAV
T1 sequence (P08909 whole entry, looked up): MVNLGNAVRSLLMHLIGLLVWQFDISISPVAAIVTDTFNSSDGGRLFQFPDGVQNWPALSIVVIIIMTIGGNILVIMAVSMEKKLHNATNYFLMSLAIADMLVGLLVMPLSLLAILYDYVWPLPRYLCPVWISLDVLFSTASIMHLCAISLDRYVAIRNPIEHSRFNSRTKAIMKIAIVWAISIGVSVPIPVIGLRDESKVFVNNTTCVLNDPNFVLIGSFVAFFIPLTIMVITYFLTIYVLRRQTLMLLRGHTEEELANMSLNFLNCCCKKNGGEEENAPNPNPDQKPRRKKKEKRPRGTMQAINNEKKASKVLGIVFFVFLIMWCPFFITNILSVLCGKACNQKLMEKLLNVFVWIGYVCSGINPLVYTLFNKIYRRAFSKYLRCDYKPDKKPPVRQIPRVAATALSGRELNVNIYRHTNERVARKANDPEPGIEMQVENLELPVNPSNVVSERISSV
T1 sequence (P14842 whole entry, looked up): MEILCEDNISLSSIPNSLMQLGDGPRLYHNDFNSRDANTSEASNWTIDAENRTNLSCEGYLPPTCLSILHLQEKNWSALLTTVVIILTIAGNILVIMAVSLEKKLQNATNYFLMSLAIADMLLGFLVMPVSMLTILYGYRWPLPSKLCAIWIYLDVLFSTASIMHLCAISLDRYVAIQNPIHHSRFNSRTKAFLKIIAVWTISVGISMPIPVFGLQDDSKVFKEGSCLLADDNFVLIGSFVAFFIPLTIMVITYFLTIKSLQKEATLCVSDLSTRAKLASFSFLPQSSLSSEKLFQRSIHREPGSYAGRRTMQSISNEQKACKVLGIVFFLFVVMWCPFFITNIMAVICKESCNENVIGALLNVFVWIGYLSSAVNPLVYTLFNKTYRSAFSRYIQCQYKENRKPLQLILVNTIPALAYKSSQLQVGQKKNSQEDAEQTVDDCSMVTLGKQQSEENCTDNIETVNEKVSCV
T1 sequence (P30994 whole entry, looked up): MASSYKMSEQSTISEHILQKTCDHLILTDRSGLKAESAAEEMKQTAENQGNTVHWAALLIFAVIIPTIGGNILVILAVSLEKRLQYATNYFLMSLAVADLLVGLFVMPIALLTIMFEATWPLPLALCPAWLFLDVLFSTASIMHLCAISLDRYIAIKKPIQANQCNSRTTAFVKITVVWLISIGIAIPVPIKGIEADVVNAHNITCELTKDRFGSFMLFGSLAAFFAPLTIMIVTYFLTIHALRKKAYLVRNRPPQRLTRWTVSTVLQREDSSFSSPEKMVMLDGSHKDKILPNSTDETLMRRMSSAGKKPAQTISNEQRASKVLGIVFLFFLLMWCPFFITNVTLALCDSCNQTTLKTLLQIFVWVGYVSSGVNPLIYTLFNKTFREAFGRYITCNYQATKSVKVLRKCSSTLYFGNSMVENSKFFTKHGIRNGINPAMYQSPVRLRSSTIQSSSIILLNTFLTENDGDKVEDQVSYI
Sequence of Sodium-dependent dopamine transporter (Rattus norvegicus) (P23977 whole entry): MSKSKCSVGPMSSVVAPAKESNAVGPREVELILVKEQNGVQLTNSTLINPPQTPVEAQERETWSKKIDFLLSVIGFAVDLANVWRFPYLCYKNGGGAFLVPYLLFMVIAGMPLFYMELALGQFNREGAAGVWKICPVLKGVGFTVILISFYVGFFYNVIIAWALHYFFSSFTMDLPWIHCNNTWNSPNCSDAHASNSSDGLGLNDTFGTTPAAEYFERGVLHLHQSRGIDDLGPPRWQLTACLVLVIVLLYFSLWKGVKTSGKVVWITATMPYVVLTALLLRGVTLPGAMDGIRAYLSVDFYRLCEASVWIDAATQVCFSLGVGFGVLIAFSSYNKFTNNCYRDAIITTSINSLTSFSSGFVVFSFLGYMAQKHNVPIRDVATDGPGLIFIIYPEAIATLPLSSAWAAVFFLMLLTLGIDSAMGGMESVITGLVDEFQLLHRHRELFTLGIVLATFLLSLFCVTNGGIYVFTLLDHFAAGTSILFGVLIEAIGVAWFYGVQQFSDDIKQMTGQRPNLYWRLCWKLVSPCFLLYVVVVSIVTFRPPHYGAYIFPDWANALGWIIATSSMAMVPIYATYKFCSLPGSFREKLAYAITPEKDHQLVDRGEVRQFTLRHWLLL
Sequence of Sodium-dependent dopamine transporter (P23977 whole entry): as above
Sequence of Norepinephrine transporter (Rattus norvegicus) (Q9WTR4 as listed by the source): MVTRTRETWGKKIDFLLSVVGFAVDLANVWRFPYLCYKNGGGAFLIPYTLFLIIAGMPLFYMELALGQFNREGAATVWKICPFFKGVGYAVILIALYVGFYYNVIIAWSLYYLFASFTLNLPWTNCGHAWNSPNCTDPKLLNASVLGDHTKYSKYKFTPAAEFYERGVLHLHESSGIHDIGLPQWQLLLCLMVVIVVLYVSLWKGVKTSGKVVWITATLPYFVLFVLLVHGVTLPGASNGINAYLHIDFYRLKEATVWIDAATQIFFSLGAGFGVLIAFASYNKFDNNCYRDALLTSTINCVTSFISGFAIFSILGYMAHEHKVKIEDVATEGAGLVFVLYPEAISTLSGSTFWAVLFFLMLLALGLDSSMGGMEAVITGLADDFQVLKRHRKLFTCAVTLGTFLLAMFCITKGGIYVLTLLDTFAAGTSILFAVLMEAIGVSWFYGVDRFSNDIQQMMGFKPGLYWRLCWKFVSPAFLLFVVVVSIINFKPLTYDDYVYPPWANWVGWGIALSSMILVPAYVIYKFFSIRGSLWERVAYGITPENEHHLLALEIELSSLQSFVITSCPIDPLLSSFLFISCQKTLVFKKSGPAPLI
Sequence of D(1A) dopamine receptor (Rattus norvegicus) (P18901 whole entry): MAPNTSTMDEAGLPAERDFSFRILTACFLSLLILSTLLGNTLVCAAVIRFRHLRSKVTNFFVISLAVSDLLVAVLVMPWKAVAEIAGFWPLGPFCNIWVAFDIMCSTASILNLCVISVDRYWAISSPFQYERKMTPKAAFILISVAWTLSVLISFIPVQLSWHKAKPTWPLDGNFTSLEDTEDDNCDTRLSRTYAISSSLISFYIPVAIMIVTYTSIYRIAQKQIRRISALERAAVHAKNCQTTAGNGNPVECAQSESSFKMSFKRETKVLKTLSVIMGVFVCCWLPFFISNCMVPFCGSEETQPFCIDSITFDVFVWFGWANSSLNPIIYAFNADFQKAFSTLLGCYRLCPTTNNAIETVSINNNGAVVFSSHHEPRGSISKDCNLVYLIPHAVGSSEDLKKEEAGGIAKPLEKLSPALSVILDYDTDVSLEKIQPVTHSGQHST
Sequence of Norepinephrine transporter (Q9WTR4 whole entry): as the sequence (Q9WTR4 as listed by the source) above
Sequence of D(2) dopamine receptor (Rattus norvegicus) (P61169 whole entry): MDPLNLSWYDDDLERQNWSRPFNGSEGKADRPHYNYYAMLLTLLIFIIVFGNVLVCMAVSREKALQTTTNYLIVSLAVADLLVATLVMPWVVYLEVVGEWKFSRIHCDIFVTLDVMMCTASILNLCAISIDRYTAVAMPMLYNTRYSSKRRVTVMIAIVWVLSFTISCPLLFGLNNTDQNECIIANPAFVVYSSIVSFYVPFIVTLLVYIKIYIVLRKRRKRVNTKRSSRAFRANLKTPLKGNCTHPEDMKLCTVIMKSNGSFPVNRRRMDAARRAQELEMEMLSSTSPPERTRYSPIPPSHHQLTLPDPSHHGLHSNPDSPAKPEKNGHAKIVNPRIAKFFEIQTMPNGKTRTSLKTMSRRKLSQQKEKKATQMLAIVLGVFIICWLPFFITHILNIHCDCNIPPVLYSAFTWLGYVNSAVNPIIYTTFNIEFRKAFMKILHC

## COc1ccc([C@@H]2CN3CCCC3c3cc(OC)c(OC)cc32)cc1OC (stereo partly drawn)
Mus musculus [1]
  ED50: inactive
Mus musculus [2]
  behavior: Overt convulsant
[3]
  inhibition: 10%
Mus musculus [4]
  ED50: inactive
Rattus norvegicus [5]
  Inhibition: 18%
[6]
  Ki: 355 nM

## c1ccc(CCN2CCCC2c2ccccc2)cc1 (stereo not drawn)
Mus musculus [7]
  behavior: Weak
Mus musculus [8]
  ED50: ~10 mg/kg
Rattus norvegicus [9]
  inhibition in vivo at 0.1 mg/kg: 38%
Mus musculus [10]
  ED50: ~10 mg/kg
Rattus norvegicus [11]
  inhibition in vivo at 0.1 mg/kg: 4%

## FC(F)(F)c1cccc([C@@H]2CN3CCC[C@@H]3c3ccccc32)c1 (stereo in doubt; (-)-37b)
[12]
  inhibition: 58%
[13]
  inhibition: 45%
[14]
  inhibition: 9%

## c1ccc2c(c1)[C@H](C1CCCCC1)CN1CCC[C@@H]21
Mus musculus [7]
  behavior: Weak
Mus musculus [15]
  ED50: inactive
Rattus norvegicus [16]
  Inhibition: 31%
[17]
  inhibition: 0%
[18]
  inhibition: 0%
Mus musculus [19]
  ED50: inactive

## c1ccc([C@@H]2CN3CCC[C@H]3c3ccccc32)cc1 [listing 1 of 2 here]
Mus musculus [7]
  behavior: Weak
Mus musculus [15]
  ED50: inactive
[17]
  inhibition: 21%
Rattus norvegicus [20]
  inhibition: 1%
Mus musculus [1]
  ED50: inactive
Mus musculus [2]
  behavior: Overt convulsant
[18]
  inhibition: -10%

## C[C@@]12CCCCN1C[C@H](c1ccccc1)c1ccccc12
Mus musculus [7]
  behavior: Weak
Rattus norvegicus [21]
  Ki: 36.4 nM
[22]
  Ki: 10.5 nM
Mus musculus [15]
  ED50: inactive
Mus musculus [1]
  ED50: inactive
[18]
  inhibition: 15%

## Br.Cn1ccc2c1[C@H](c1ccccc1)CN1CCC[C@@H]21
Mus musculus [7]
  behavior: Weak
Mus musculus [8]
  ED50: > 30 mg/kg
Rattus norvegicus [9]
  inhibition in vivo at 0.1 mg/kg: 8%
Mus musculus [10]
  ED50: > 30 mg/kg
Rattus norvegicus [11]
  inhibition in vivo at 0.1 mg/kg: 6%

## FC(F)(F)c1cccc([C@@H]2CN3CCC[C@H]3c3cccc(Cl)c32)c1
[23]
  inhibition: 4%
Rattus norvegicus [24]
  Ki: ~100 nM
[18]
  inhibition: 22%

## Br.c1ccc([C@H]2CN3CCC[C@H]3Cc3ccccc32)cc1
Rattus norvegicus [25]
  inhibition in vivo at 0.1 mg/kg: 9%
Mus musculus [8]
  ED50: > 3 mg/kg

## c1ccc([C@@H]2CN3CCC[C@H]3c3ccccc32)cc1 [listing 2 of 2 here]
Rattus norvegicus [21]
  Ki: ~100 nM

## FC(F)(F)c1cccc([C@@H]2CN3CCC[C@@H]3c3ccccc32)c1 (stereo in doubt; (+)-37b)
Mus musculus [7]
  behavior: Partial stimulant
[13]
  inhibition: 44%
[26]
  inhibition: 48%

## c1ccc([C@@H]2CN3CCC[C@@H]3c3ccccc32)cc1 (stereo in doubt; 7b)
Mus musculus [27]
  behavior: Stimulant
[28]
  inhibition: 35%
[29]
  inhibition: 0%

## c1ccc([C@@H]2CN3CCC[C@H]3c3[nH]c4ccccc4c32)cc1
Mus musculus [30]
  ED50: inactive
Mus musculus [1]
  ED50: inactive
Mus musculus [31]
  behavior: Significant depressant
Rattus norvegicus [9]
  inhibition in vivo at 0.1 mg/kg: 7%
Rattus norvegicus [11]
  inhibition in vivo at 0.1 mg/kg: -21%

## Br.CS(=O)(=O)c1ccc([C@@H]2CN3CCC[C@@H]3c3ccccc32)cc1
Mus musculus [1]
  ED50: inactive
Mus musculus [32]
  ED50 at 30 mg/kg: > 30 mg/kg
Mus musculus [33]
  behavior: inactive

## Br.COc1cc([C@@H]2CN3CCC[C@H]3c3ccccc32)cc(OC)c1OC
Mus musculus [7]
  behavior: Partial stimulant
[34]
  inhibition: 0%
[35]
  inhibition: 88%
Mus musculus [1]
  ED50: inactive
[3]
  inhibition: 12%
Mus musculus [4]
  ED50: inactive
[26]
  inhibition: 90%
Rattus norvegicus [5]
  Inhibition: 9%

## c1ccc([C@@H]2CN3CCC[C@H]3Cc3ccccc32)cc1
Rattus norvegicus [25]
  inhibition in vivo at 0.1 mg/kg: 6%

## C[C@@]12CCCCN1C[C@@H](c1ccccc1)c1ccccc12
Mus musculus [15]
  ED50: inactive
Mus musculus [2]
  behavior: Overt convulsant
Rattus norvegicus [24]
  Ki: 2 nM
[18]
  inhibition: 4%
Mus musculus [36]
  ED50: inactive
[6]
  Ki: > 1000 nM
